From PubChem BioAssay
Hits are enriched below; roughly 4.4% of the tested compounds scored in any of these assays.
AI-2 QS modul: modulates the Vibrio harveyi AI-2 quorum sensing system; Vibrio harveyi JMH597 AI-2 luminescence/OD600 ratio, 9 h; hits give low values; strain lacks LuxN and CqsS sensors; 0 = neutral-control median; activity change, % at 7.5 µM; 0.4% of 300,000 active; AID 2094; in the data active means activity change below about -75%, passing the limit was not always enough;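 further: luminescence divided by OD600 gain over 9 h not by final OD600 alone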
AHR act: activates the human aryl hydrocarbon receptor; P35869; AHR-responsive luciferase reporter cells, luminescence; activation, % at 5 µM; 2.5% of 320,000 active; AID 2796; in the data active means activation above about 47%;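 further: 0% = vehicle wells and 100% = reference agonist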
TbMetRS inhib: Trypanosoma brucei MetRS inhibition | purified T. brucei MetRS, ATP depletion, Kinase-Glo luminescence | inhibition, % at 11.9 µM | 0.4% of 360,000 active | AID 624268;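 active means inhibition above a per-plate cutoff of the control wells' mean inhibition plus 3 SD, cut at about 5.5% in these data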;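 further: 0% = DMSO wells median and 100% = median of wells with control inhibitor compound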
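Dosing: 11.9 µM compound single dose, 0.9% DMSO; Assay system: purified T. brucei MetRS enzyme; Measured by: Kinase-Glo luciferase luminescence reporting remaining unconsumed ATP; Schedule: 15 min plus 2 h at 25 °C.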
MsrA inhibitor: inhibits bovine methionine sulfoxide reductase A | inhibition, % at 15.5 µM | purified bovine MsrA, absorbance read-out | 0.75% of 360,000 active; in the data active means inhibition above about 4.5%;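 further: 0% = vehicle wells with enzyme and 100% = reference inhibitor wells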
HTR2A ag: mouse HTR2A agonism via beta-arrestin recruitment | P35363 | CHO-K1 mHTR2A beta-arrestin complementation, luminescence; percent of 30 µM serotonin response | activation, % at 7.6 µM | 0.66% of 360,000 active;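 active means activation above a run cutoff, the mean activation of all tested compounds plus 3 SD, cut at about 14% in these data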;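 further: 0% = plate median of compound wells and 100% = 30 µM serotonin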
Target sequence (P35363 whole entry, looked up): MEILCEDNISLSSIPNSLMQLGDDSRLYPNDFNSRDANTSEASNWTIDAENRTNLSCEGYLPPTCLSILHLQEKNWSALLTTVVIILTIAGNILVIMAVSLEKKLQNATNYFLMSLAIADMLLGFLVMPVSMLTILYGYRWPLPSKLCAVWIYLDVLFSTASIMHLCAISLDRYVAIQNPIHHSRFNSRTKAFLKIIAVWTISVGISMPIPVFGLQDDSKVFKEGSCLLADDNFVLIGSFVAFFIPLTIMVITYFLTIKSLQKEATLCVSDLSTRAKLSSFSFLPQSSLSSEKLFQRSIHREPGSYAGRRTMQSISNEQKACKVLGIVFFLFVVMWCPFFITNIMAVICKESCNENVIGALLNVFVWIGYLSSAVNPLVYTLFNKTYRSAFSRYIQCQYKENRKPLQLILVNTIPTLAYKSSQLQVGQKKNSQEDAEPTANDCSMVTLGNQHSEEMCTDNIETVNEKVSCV
bovine MsrA act: bovine methionine sulfoxide reductase A activation. purified bovine MsrA, absorbance read-out. activation, % at 10.6 µM. 0.3% of 360,000 active; in the data active means activation above about 7.5%;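 further: 0% = vehicle and 100% = reference activator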
* marks the source's active call; other numbers are inactive results; . = no result shown.

SMILES | AI-2 QS modul | AHR act | TbMetRS inhib | MsrA inhibitor | HTR2A ag | bovine MsrA act
Cc1ccc2[nH]c3c(NCc4ccccc4)ncnc3c2c1 | 20 | . | . | 2 | . | .
CCC(=O)Nc1cccc(NC(=S)NC(=O)c2cccs2)c1 | 21 | 50* | 0 | 0 | 2 | -5
COc1ccccc1CC(=O)Nc1ccc2[nH]ncc2c1 | 17 | 5 | 1 | 0 | -2 | 0
Cc1cc(C)n(-c2ccc(C(=O)OC(C)C(=O)Nc3ccc(C(N)=O)cc3)cc2)n1 (centres undefined) | . | . | 0 | 1 | 0 | -1
COC(=O)c1ccccc1NC1=C/C(=N\S(=O)(=O)c2ccc(C(=O)O)cc2)c2ccccc2C1=O | 55 | 62* | 1 | . | 4 | -3
C=CCNc1nc(N2CCCCC2)c(C#N)c2c1CN(Cc1ccccc1)CC2 | 37 | 3 | -1 | 1 | 39* | -5
Cn1c2ccccc2c(=O)c2ccc(NCc3ccc4c(c3)OCO4)cc21 | . | . | 0 | 0 | -3 | -4
CCCS(=O)(=O)NC(=O)C1(C)CCN(C(=O)c2cc(C)oc2C)C1 (centres undefined) | . | . | 0 | 2 | 3 | -9
COC(=O)C1=C(C)N(Cc2ccccc2C(F)(F)F)C(=NCc2ccc(C(F)(F)F)cc2)NC1CCc1ccccc1 (centres undefined) | . | . | . | -1 | . | .
O=C(N[C@@H](Cc1cccnc1)C(=O)N1CCC[C@H]1C(=O)NCc1ccccc1)c1ccc(Cl)c(Cl)c1 | . | . | . | -1 | . | .
Cc1ccc(S(=O)(=O)NC(=O)ON=Cc2ccc3c(c2)OCO3)cc1 | . | . | . | 0 | . | .
Cc1cccc(-c2nc(Nc3ccc(N4CCOCC4)cc3)c3ccccc3n2)c1 | 3 | 56* | 0 | 2 | -3 | -4
COc1cc2c(cc1NC(=S)Nc1cccc3ccccc13)oc1ccccc12 | 13 | 72* | 0 | 2 | -5 | 1
CCC(=O)Nc1ccc(OCc2nc3ccccc3s2)cc1 | 18 | 58* | -1 | -1 | -1 | -1
O=C(Nc1ccc2c(c1)OCO2)C(c1ccccc1)N1CCCCC1 (centres undefined) | 31 | 60* | 0 | 0 | -1 | 1
CCc1ccc(N2C(=O)Cc3c2nc(N)c(C#N)c3N)cc1 | 10 | 52* | 0 | 3 | -3 | -6
Cc1ccc(O)c(NC(=O)C2=CC(c3cccs3)=NS(=O)(=O)N2C)c1 | 13 | 52* | 0 | 4 | -2 | -1
COc1ccccc1-c1cnc(C(O)c2ccccc2)[nH]1 (centres undefined) | . | . | 0 | 1 | -3 | -1
Cc1ccc(NC(=O)c2cccs2)cc1NC(=O)c1cccc(F)c1 | . | 64* | -1 | 0 | 2 | 0
COc1ccc(NC(=O)Nc2nnc(-c3ccncc3)s2)cc1 | -10 | -1 | 0 | 1 | 3 | -9
CC(C)[C@H](NC(=O)N1CCn2c1nc1ccccc12)C(=O)NCC1CCCO1 (some centres undefined) | 37 | 2 | 0 | 0 | 15* | -4
O=C(NCCCNc1ccc(C(F)(F)F)cc1[N+](=O)[O-])c1cc(F)c(F)cc1Cl | 7 | 5 | 0 | 0 | 1 | 8.7*
COn1c(=O)c(-c2ccc(Cl)cc2)[n+]([O-])c2ccccc21 | . | 72* | 0 | 4 | 3 | -2
COCCCN(C(=O)C1=COCCO1)c1c(N)n(Cc2ccccc2)c(=O)[nH]c1=O | . | . | 0 | 4 | 2 | -2
COc1ccc(-c2nnc(NC(=O)c3ccc([N+](=O)[O-])o3)o2)c(OC)c1 | -88* | -1 | 0 | -1 | 5 | -6
SMILES | AI-2 QS modul | AHR act | TbMetRS inhib | MsrA inhibitor | HTR2A ag | bovine MsrA act
Cc1ccc(-c2cc(-c3ccc(C)cc3O)[nH]n2)cc1 | 12 | 68* | 0 | 2 | -6 | -1
O=C(O)COn1c(-c2ccc(Cl)cc2)nc2ccc(Cl)cc21 | 25 | 67* | 0 | 2 | 1 | -1
C/C(=N\Nc1ncnc2sc(C)c(C)c12)c1ccccn1 | -88* | 30 | -1 | 0 | -1 | -3
O=C(COC(=O)c1ccc(Cl)nc1)Nc1ccc2c(c1)OCCO2 | . | -1 | 0 | 0 | 3 | -2
CC(C)Nc1ncnc2c1ncn2[C@H]1CN(Cc2ccccc2)C[C@@H](CO)O1 | . | . | 0 | 0 | 7 | -4
COc1cccc(C=NNC(=S)NC2CC3CCC2C3)c1O (centres undefined) | . | . | . | 1 | . | .
Cc1ccc(-n2[nH]c(C)c(/C=C3/C=Nc4ccccc43)c2=O)cc1C | 6 | 60* | 0 | 0 | 2 | -1
Cc1cc(C(=O)NNC(=O)c2cccc(C(F)(F)F)c2)no1 | 14 | 0 | 1 | 0 | 0 | 3
Cc1nc(SCc2nc3ccccc3[nH]2)c2oc3ccccc3c2n1 | 14 | 11 | 1 | 0 | -5 | 1
NC(=S)N/N=C/c1c[nH]c2ccc(OCc3ccccc3)cc12 | 7 | 71* | 0 | . | -3 | -2
Cc1nnc(-c2cnn(C)c2N)n1Cc1cccc(Cl)c1 | 16 | 54* | -1 | 1 | 1 | -10
Cc1cccc(-c2nnn3c2nc(NCCc2ccc(S(N)(=O)=O)cc2)c2ccccc23)c1 | 23 | 50* | -1 | 0 | 3 | -7
Cc1cccc(/C=N\NC(=O)c2csnn2)c1 | 13 | 70* | -1 | 3 | -1 | -8
CCCOc1ccc(/C=N/Nc2ccccn2)cc1OC | -4 | 35 | -1 | 2 | -2 | -3
Cc1cc[n+](CC(=O)N2CCCc3ccccc32)cc1 | 12 | -1 | 0 | 1 | 2 | -3
CN(C(=O)c1ccc2nc(N)sc2c1)c1ccccc1 | -3 | 22 | -1 | 0 | -5 | -1
COc1ccc(Cl)cc1N(CC(=O)N1CCC(C)CC1)S(C)(=O)=O | 8 | 0 | -1 | -1 | 5 | -7
CCCc1ccc(OCc2ccc(C(=O)O)o2)c(OC)c1 | 12 | 2 | -1 | -1 | 0 | -1
CCc1ccc(NC(=O)Cn2c(=O)c3cccn3c3ccccc32)cc1 | -21 | 4 | 0 | -1 | -3 | -4
Cc1nnc(N/N=C/c2c(Cl)cccc2Cl)n1N | 2 | 12 | 1 | 0 | 0 | 6
COc1ccc(C(C[N+](=O)[O-])c2c(C)[nH]c3ccccc23)cc1OC (centres undefined) | 12 | 60* | -1 | -1 | 1 | -10
CC1CCCN(c2cccc3c2S(=O)(=O)N(Cc2cccc(Cl)c2)[C@@H](C)[C@H](c2ccccc2)O3)C1 (some centres undefined) | . | . | . | 3 | . | .
Cc1ccc(NC(=O)CN2C(=O)N/C(=C/c3ccc(N4CCOCC4)cc3)C2=O)cc1 | 20 | 58* | -1 | 4 | 0 | 1
O=C(CSc1nnc(C2CCCCC2)o1)Nc1ccccc1Cl | 13 | 2 | 0 | 2 | 6 | 1
